The structures appear in SMILES notation.

The first assay has as its target T1, C-C chemokine receptor type 3 (Homo sapiens, UniProt P51677).
T1 sequence (P51677 whole entry): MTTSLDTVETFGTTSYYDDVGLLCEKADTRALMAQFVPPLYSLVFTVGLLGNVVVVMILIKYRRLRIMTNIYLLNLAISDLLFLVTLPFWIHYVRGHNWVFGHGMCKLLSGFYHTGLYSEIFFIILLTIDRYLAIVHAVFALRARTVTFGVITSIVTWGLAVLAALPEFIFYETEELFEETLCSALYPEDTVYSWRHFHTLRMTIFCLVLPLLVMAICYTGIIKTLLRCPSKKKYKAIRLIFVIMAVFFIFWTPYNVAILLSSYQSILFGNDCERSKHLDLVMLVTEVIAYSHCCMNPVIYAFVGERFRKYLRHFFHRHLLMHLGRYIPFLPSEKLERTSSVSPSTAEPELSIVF
Put plainly: Displacement of [125I]eotaxin from human CCR3 expressed in CHO cells. Type of assay: cell-based. An outline of the steps:
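Binding of 0.15 nM [125I]eotaxin to CHO cells expressing human CCR3. Data are a single determination, mean ± SD (n = 2), or mean ± SEM (n indicated). ">" means less than 50% response at the stated concentration.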
Background: In a radioligand displacement assay an active substance lowers the binding of a labelled ligand.
`Cc1ccc(CNC[C@H](NC(=O)CNC(=O)c2cc(C(F)(F)F)ccc2NCc2ccccc2)C(=O)NC(C)(C)C)c(C)c1` returned a half-inhibitory concentration (IC50) above 10 µM.
`Cc1ccc(CNC[C@H](NC(=O)CNC(=O)c2cccc(C(F)(F)F)c2)C(N)=O)c(C)c1`: the half-inhibitory concentration (IC50) was above 10 µM.

Another assay deals with T2, C-C chemokine receptor type 2 (Homo sapiens, UniProt P41597). As to the kind of experiment: Displacement of [125]MCP1 from CCR2 in human PBMCs. An outline of the steps: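 Competition binding with 0.3 nM [125I]MCP-1 on human peripheral blood mononuclear cells at 23 °C. IC50 given as mean ± SD (n = 2) or mean ± SEM (n > 2). Single determinations are listed with n = 1.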
T2 sequence (P41597 whole entry): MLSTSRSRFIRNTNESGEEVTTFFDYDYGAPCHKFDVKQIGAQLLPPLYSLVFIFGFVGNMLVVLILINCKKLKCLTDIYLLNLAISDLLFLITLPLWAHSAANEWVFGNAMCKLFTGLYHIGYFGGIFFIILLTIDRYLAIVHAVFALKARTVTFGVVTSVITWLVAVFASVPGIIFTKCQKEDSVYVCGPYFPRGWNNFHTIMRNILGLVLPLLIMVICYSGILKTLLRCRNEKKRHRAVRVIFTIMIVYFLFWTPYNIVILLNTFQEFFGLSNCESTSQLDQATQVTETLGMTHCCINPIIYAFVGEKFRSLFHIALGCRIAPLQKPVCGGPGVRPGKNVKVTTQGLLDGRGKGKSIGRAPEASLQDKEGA
In turn, `Cc1ccc(CNC[C@H](NC(=O)CNC(=O)c2cc(C(F)(F)F)ccc2NCc2ccccc2)C(=O)NC(C)(C)C)c(C)c1` registered a concentration for half-maximal inhibition (IC50) of 0.019 µM.
For `Cc1ccc(CNC[C@H](NC(=O)CNC(=O)c2cccc(C(F)(F)F)c2)C(N)=O)c(C)c1`, the IC50 was determined as 0.066 µM.
For the molecule `Cc1ccc(CNC[C@H](NC(=O)CNC(=O)c2cccc(C(F)(F)F)c2)C(=O)NC2(C)CC2)c(C)c1`, the concentration for half-maximal inhibition (IC50) was determined as 0.1 µM.
Still for that read-out and setting: the figure for `Cc1ccc(CNCC[C@H](NC(=O)CNC(=O)c2cccc(C(F)(F)F)c2)C(=O)NC(C)(C)C)c(C)c1` is 0.77 µM.
The molecule `Cc1ccccc1CNC[C@H](NC(=O)CNC(=O)c1cccc(C(F)(F)F)c1)C(=O)NC(C)(C)C` yielded a half-inhibitory concentration (IC50) of 0.4 µM.
In the case of `Cc1ccc(CN2CC[C@@H](NC(=O)CNC(=O)c3cccc(C(F)(F)F)c3)C2)c(C)c1`, the half-maximal inhibitory concentration (IC50) is 0.017 µM.
In turn, `COc1ccc(CNC[C@H](NC(=O)CNC(=O)c2cccc(C(F)(F)F)c2)C(=O)NC(C)(C)C)c(C)c1C` gave a concentration for half-maximal inhibition (IC50) of 0.69 µM.
In the case of `COc1ccc(CNC[C@H](NC(=O)CNC(=O)c2cccc(C(F)(F)F)c2)C(=O)NC(C)(C)C)c(C)c1`, the IC50 stood at 0.047 µM.
The same measure, in the same setting: the figure for `Cc1ccc(CNC[C@H](CO)NC(=O)CNC(=O)c2cccc(C(F)(F)F)c2)c(C)c1` is 2.2 µM.
With `COC(=O)[C@H](CNCc1ccc(C)cc1C)NC(=O)CNC(=O)c1cccc(C(F)(F)F)c1`, the IC50 was found to be 1.5 µM.
`Cc1ccc(CNC[C@H](NC(=O)CNC(=O)c2cccc(OC(F)(F)F)c2)C(=O)NC(C)(C)C)c(C)c1` showed an IC50 of 0.19 µM.
`CCNC(=O)[C@H](CCNCc1ccc(C)cc1C)NC(=O)CNC(=O)c1cccc(C(F)(F)F)c1` displayed an IC50 of 0.41 µM.
Take `Cc1ccc(CNC[C@H](NC(=O)CNC(=O)c2cccc(C(F)(F)F)c2)C(=O)NC(C)C)c(C)c1`: the IC50 was determined as 0.17 µM.
Still for that read-out and setting: the result for `COc1cc(C)c(CNC[C@H](NC(=O)CNC(=O)c2cccc(C(F)(F)F)c2)C(=O)NC(C)(C)C)cc1C` reads 1.3 µM; that for `CC(C)(C)NC(=O)[C@H](CNCc1ccc(Br)cc1)NC(=O)CNC(=O)c1cccc(C(F)(F)F)c1`, 1.7 µM; that for `Cc1ccc(CNC[C@H](NC(=O)CNC(=O)c2cccc(C(F)(F)F)c2)C(=O)Nc2ccccc2)c(C)c1`, 1.2 µM.
For `Cc1ccc(CNC[C@H](NC(=O)CNC(=O)c2cc(C(F)(F)F)ccc2NC(=O)C2CCCCC2)C(=O)NC(C)(C)C)c(C)c1`, the half-inhibitory concentration (IC50) came to 0.09 µM.
`Cc1ccc(CNC[C@H](NC(=O)CNC(=O)c2cccc(C(F)(F)F)c2)C(=O)NC2CC2)c(C)c1` displayed an IC50 of 0.088 µM.
Regarding `CNc1cc(C(=O)NCC(=O)N[C@@H](CNCc2ccc(C)cc2C)C(=O)NC(C)(C)C)cc(C(F)(F)F)c1`, the IC50 was 0.016 µM.
`CCc1ccccc1CNC[C@H](NC(=O)CNC(=O)c1cccc(C(F)(F)F)c1)C(=O)NC(C)(C)C` had a 50% inhibitory concentration (IC50) of 0.38 µM.
On the same count and under the same terms, the figure for `Cc1ccc(CNC[C@H](NC(=O)CNC(=O)c2cccc(C(F)(F)F)c2)C(=O)NC(C)(C)C)cc1[N+](=O)[O-]` is 0.67 µM.
The same measure, in the same setting: the result for `CNC(=O)[C@H](CNCc1ccc(C)cc1C)NC(=O)CNC(=O)c1cccc(C(F)(F)F)c1` reads 0.23 µM; that for `Cc1ccc(CNC[C@H](NC(=O)CNC(=O)c2cccc(C(F)(F)F)c2)C(=O)NCc2ccccc2)c(C)c1`, 7 µM.

In a further assay the target is T3, C-C chemokine receptor type 1 (Homo sapiens) (UniProt P32246).
T3 sequence (whole entry): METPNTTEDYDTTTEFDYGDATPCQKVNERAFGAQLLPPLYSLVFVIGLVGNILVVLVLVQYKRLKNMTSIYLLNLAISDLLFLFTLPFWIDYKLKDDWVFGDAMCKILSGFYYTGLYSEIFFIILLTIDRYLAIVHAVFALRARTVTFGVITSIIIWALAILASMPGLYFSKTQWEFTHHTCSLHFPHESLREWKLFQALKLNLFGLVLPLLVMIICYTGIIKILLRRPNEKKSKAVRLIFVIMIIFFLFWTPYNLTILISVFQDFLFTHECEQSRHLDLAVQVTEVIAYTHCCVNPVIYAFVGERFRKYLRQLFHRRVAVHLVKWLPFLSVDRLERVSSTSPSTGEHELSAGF
Put plainly: Inhibition of CCR1 at 10 uM.
Regarding `Cc1ccc(CNC[C@H](NC(=O)CNC(=O)c2cc(C(F)(F)F)ccc2NCc2ccccc2)C(=O)NC(C)(C)C)c(C)c1`, the inhibition is below 30%.
Same read-out and setting: the figure for `Cc1ccc(CNC[C@H](NC(=O)CNC(=O)c2cccc(C(F)(F)F)c2)C(N)=O)c(C)c1` is below 30%.
Still for that read-out and setting: the figure for `Cc1ccc(CNC[C@H](NC(=O)CNC(=O)c2cccc(C(F)(F)F)c2)C(=O)NC2(C)CC2)c(C)c1` is below 30%; for `Cc1ccc(CNCC[C@H](NC(=O)CNC(=O)c2cccc(C(F)(F)F)c2)C(=O)NC(C)(C)C)c(C)c1` it is below 30%.
Still for that read-out and setting: the figure for `Cc1ccccc1CNC[C@H](NC(=O)CNC(=O)c1cccc(C(F)(F)F)c1)C(=O)NC(C)(C)C` is below 30%; for `Cc1ccc(CN2CC[C@@H](NC(=O)CNC(=O)c3cccc(C(F)(F)F)c3)C2)c(C)c1` it is below 30%; for `COc1ccc(CNC[C@H](NC(=O)CNC(=O)c2cccc(C(F)(F)F)c2)C(=O)NC(C)(C)C)c(C)c1C` it is below 30%.
The molecule `COc1ccc(CNC[C@H](NC(=O)CNC(=O)c2cccc(C(F)(F)F)c2)C(=O)NC(C)(C)C)c(C)c1` returned an inhibition below 30%.
`Cc1ccc(CNC[C@H](CO)NC(=O)CNC(=O)c2cccc(C(F)(F)F)c2)c(C)c1` gave an inhibition below 30%.
The same measure, in the same setting: the figure for `COC(=O)[C@H](CNCc1ccc(C)cc1C)NC(=O)CNC(=O)c1cccc(C(F)(F)F)c1` is below 30%; for `Cc1ccc(CNC[C@H](NC(=O)CNC(=O)c2cccc(OC(F)(F)F)c2)C(=O)NC(C)(C)C)c(C)c1` it is below 30%.
The same measure, in the same setting: the result for `CCNC(=O)[C@H](CCNCc1ccc(C)cc1C)NC(=O)CNC(=O)c1cccc(C(F)(F)F)c1` reads below 30%; that for `Cc1ccc(CNC[C@H](NC(=O)CNC(=O)c2cccc(C(F)(F)F)c2)C(=O)NC(C)C)c(C)c1`, below 30%; that for `COc1cc(C)c(CNC[C@H](NC(=O)CNC(=O)c2cccc(C(F)(F)F)c2)C(=O)NC(C)(C)C)cc1C`, below 30%.
The same measure, in the same setting: the figure for `CC(C)(C)NC(=O)[C@H](CNCc1ccc(Br)cc1)NC(=O)CNC(=O)c1cccc(C(F)(F)F)c1` is below 30%; for `Cc1ccc(CNC[C@H](NC(=O)CNC(=O)c2cccc(C(F)(F)F)c2)C(=O)Nc2ccccc2)c(C)c1` it is below 30%.
In turn, `Cc1ccc(CNC[C@H](NC(=O)CNC(=O)c2cc(C(F)(F)F)ccc2NC(=O)C2CCCCC2)C(=O)NC(C)(C)C)c(C)c1` returned an inhibition below 30%.
Same read-out and setting: the result for `Cc1ccc(CNC[C@H](NC(=O)CNC(=O)c2cccc(C(F)(F)F)c2)C(=O)NC2CC2)c(C)c1` reads below 30%; that for `CNc1cc(C(=O)NCC(=O)N[C@@H](CNCc2ccc(C)cc2C)C(=O)NC(C)(C)C)cc(C(F)(F)F)c1`, below 30%.
Same read-out and setting: the figure for `CCc1ccccc1CNC[C@H](NC(=O)CNC(=O)c1cccc(C(F)(F)F)c1)C(=O)NC(C)(C)C` is below 30%.
As for `Cc1ccc(CNC[C@H](NC(=O)CNC(=O)c2cccc(C(F)(F)F)c2)C(=O)NC(C)(C)C)cc1[N+](=O)[O-]`, the inhibition was below 30%.
In turn, `CNC(=O)[C@H](CNCc1ccc(C)cc1C)NC(=O)CNC(=O)c1cccc(C(F)(F)F)c1` had an inhibition below 30%.
Same read-out and setting: the result for `Cc1ccc(CNC[C@H](NC(=O)CNC(=O)c2cccc(C(F)(F)F)c2)C(=O)NCc2ccccc2)c(C)c1` reads below 30%.

Another assay concerns the target T2, C-C chemokine receptor type 2. As to the kind of experiment: Antagonist activity at CCR2 in THP1 cells assessed as inhibition of MCP1-induced Ca2+ flux. Type of assay: functional, cell-based, THP-1. A general note: A change in cytosolic calcium serves as a functional read-out for many receptors and channels.
`Cc1ccc(CNC[C@H](NC(=O)CNC(=O)c2cc(C(F)(F)F)ccc2NCc2ccccc2)C(=O)NC(C)(C)C)c(C)c1`: the concentration for half-maximal inhibition (IC50) amounted to 0.057 µM.
In the case of `Cc1ccc(CNC[C@H](NC(=O)CNC(=O)c2cccc(C(F)(F)F)c2)C(N)=O)c(C)c1`, the IC50 is 0.069 µM.

The term IC50 denotes the concentration that inhibits the measured activity by half. Usually inhibition stands for the share of the control response that was lost under treatment. Low readings indicate little suppression, high ones strong suppression.

Values taken from ChEMBL document CHEMBL1139795, “Capped diaminopropionamide-glycine dipeptides are inhibitors of CC chemokine receptor 2 (CCR2)” (Bioorg Med Chem Lett, 2007).
